Assay results: publication PMC11463018 (Journal of Enzyme Inhibition and Medicinal Chemistry, 2024)

Tests used:
[1] = target: JAK1 (Homo sapiens, UniProt P23458); test: Kinase inhibition assay; assay type: biochemical
[2] = system: EKVX; test: NCI-60 screening, EKVX; assay type: cell-based; details: Homo sapiens, read-out: GI50, EKVX
[3] = Microsomal stability assay; assay type: in vitro ADME; details: human, human liver microsomes, pH 7.4
Outline: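 Human liver microsomes at 0.8 mg/mL, with magnesium chloride and potassium phosphate buffer (pH 7.4), incubated with test compound at 0.5 μM. Mix prewarmed 5 min at 37 °C, then started with NADPH. Stopped at 0, 5, 10, 15, 30, 60 or 90 min with ice-cold ethyl acetate, spun 4000 rpm for 10 min at 4 °C. Supernatant analysed by LC-MS/MS and half-life determined.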

[4] = target: T1, HDAC6 (Homo sapiens, UniProt Q9UBN7); test: In vitro HDAC enzyme assay; assay type: biochemical
T1 sequence (Q9UBN7 1-1215): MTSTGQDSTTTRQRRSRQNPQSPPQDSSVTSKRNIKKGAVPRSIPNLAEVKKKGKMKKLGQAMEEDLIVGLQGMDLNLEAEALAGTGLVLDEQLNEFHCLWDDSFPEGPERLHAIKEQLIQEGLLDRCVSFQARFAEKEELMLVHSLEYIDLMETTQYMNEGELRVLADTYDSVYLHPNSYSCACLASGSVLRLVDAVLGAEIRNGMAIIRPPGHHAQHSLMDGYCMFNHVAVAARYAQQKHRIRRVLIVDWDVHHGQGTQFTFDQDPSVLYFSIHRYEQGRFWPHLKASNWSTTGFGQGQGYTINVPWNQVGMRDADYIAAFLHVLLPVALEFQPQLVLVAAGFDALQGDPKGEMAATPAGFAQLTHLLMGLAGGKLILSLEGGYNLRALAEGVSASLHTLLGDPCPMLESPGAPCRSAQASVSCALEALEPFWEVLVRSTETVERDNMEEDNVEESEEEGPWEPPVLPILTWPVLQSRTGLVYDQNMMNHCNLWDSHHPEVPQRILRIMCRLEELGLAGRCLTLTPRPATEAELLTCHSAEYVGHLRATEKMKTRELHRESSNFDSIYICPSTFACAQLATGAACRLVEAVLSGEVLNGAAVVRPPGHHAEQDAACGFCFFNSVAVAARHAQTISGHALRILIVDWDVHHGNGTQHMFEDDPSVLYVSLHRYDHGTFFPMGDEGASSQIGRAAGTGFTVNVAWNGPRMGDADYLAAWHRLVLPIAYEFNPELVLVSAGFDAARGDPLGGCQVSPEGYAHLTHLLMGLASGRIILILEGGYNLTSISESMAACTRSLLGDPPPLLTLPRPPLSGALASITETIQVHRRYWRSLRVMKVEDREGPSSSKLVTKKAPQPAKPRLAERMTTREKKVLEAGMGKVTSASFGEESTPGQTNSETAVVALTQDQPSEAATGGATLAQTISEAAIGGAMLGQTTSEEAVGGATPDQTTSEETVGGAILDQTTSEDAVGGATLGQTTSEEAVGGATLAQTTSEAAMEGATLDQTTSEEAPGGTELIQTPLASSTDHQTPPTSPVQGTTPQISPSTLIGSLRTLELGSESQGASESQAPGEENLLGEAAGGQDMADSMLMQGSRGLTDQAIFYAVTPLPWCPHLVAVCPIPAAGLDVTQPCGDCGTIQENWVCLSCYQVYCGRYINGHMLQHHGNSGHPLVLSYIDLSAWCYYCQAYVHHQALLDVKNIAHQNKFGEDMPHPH

[5] = system: RPMI-8226 cells; test: Apoptosis assay; assay type: cell-based, human; details: 1 μM, 48 h, flow cytometry
[6] = system: SNB-19; test: NCI-60 screening, SNB-19; assay type: cell-based; details: Homo sapiens, SNB-19, read-out: GI50, SNB-19
[7] = target: JAK3 (Homo sapiens, UniProt P52333); test: Kinase inhibition assay; assay type: biochemical
Chain of JAK3 (P52333 whole entry): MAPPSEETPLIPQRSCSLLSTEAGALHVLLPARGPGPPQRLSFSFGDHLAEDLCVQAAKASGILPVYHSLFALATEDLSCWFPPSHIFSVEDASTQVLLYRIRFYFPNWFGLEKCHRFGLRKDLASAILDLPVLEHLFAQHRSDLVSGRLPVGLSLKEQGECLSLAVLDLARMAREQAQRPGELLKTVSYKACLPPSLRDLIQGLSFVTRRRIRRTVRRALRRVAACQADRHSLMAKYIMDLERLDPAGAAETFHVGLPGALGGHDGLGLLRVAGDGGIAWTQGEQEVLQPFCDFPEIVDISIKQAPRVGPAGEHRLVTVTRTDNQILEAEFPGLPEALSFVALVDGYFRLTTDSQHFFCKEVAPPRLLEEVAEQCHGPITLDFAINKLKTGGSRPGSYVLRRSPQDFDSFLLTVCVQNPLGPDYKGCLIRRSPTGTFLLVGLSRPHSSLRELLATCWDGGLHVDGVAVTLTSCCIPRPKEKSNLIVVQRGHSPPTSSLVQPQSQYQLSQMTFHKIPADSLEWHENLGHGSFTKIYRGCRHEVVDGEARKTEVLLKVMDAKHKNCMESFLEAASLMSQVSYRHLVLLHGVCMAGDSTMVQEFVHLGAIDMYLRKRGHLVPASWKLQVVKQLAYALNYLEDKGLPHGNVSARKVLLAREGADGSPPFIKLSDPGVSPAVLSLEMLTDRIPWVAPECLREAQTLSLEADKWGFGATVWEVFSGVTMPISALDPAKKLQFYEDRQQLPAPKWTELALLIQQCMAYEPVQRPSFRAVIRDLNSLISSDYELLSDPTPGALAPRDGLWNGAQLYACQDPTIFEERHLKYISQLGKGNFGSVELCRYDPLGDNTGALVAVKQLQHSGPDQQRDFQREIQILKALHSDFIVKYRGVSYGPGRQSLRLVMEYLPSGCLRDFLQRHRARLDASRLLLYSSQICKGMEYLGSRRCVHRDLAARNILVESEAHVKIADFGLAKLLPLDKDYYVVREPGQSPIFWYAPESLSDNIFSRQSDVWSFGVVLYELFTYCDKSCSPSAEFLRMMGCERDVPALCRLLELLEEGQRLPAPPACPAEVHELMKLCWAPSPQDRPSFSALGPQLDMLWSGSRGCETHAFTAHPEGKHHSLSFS

[8] = system: OVCAR-3; test: NCI-60 screening, OVCAR-3; assay type: cell-based; details: Homo sapiens, OVCAR-3, read-out: GI50, OVCAR-3
[9] = system: SNB-75; test: NCI-60 screening, SNB-75; assay type: cell-based; details: Homo sapiens, SNB-75, read-out: GI50, SNB-75
[10] = system: K-562; test: NCI-60 screening, K-562; assay type: cell-based; details: Homo sapiens, K562, read-out: GI50, K-562
[11] = system: 786-0; test: NCI-60 screening, 786-0; assay type: cell-based; details: Homo sapiens, 786-0, read-out: GI50, 786-0
[12] = system: ACHN; test: NCI-60 screening, ACHN; assay type: cell-based; details: Homo sapiens, read-out: GI50, ACHN
[13] = system: HS 578 T; test: NCI-60 screening, HS 578 T; assay type: cell-based; details: Homo sapiens, read-out: GI50, HS 578 T
[14] = target: HDAC11 (Homo sapiens, UniProt Q96DB2); test: In vitro HDAC enzyme assay; assay type: biochemical
Chain of HDAC11 (Q96DB2 whole entry): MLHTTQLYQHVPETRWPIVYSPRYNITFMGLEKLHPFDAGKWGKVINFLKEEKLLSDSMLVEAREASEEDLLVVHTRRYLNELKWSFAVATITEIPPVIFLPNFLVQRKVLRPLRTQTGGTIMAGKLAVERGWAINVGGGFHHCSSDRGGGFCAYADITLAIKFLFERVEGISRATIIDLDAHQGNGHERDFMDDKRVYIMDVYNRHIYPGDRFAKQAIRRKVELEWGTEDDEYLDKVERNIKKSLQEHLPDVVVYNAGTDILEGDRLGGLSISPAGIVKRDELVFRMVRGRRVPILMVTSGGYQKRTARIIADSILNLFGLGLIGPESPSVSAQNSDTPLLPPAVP

[15] = system: HL60; test: NCI-60 screening, HL60; assay type: cell-based; details: Homo sapiens, HL-60, read-out: GI50, HL60
[16] = target: HDAC8 (Homo sapiens, UniProt Q9BY41); test: In vitro HDAC enzyme assay; assay type: biochemical
Chain of HDAC8 (Q9BY41 whole entry): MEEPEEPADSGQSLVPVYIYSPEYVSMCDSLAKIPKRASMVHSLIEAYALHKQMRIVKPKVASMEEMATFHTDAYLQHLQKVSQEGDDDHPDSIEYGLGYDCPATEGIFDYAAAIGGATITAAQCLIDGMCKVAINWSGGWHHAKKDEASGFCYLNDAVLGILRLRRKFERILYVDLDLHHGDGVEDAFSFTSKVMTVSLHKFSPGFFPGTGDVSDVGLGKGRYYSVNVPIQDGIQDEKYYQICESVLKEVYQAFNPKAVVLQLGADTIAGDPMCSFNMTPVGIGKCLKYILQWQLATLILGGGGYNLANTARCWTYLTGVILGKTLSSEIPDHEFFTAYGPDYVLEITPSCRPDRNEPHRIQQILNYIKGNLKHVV

[17] = target: JAK2 (Homo sapiens, UniProt O60674); test: Kinase inhibition assay; assay type: biochemical
[18] = target: HDAC5 (Homo sapiens, UniProt Q9UQL6); test: In vitro HDAC enzyme assay; assay type: biochemical
Chain of HDAC5 (Q9UQL6 whole entry): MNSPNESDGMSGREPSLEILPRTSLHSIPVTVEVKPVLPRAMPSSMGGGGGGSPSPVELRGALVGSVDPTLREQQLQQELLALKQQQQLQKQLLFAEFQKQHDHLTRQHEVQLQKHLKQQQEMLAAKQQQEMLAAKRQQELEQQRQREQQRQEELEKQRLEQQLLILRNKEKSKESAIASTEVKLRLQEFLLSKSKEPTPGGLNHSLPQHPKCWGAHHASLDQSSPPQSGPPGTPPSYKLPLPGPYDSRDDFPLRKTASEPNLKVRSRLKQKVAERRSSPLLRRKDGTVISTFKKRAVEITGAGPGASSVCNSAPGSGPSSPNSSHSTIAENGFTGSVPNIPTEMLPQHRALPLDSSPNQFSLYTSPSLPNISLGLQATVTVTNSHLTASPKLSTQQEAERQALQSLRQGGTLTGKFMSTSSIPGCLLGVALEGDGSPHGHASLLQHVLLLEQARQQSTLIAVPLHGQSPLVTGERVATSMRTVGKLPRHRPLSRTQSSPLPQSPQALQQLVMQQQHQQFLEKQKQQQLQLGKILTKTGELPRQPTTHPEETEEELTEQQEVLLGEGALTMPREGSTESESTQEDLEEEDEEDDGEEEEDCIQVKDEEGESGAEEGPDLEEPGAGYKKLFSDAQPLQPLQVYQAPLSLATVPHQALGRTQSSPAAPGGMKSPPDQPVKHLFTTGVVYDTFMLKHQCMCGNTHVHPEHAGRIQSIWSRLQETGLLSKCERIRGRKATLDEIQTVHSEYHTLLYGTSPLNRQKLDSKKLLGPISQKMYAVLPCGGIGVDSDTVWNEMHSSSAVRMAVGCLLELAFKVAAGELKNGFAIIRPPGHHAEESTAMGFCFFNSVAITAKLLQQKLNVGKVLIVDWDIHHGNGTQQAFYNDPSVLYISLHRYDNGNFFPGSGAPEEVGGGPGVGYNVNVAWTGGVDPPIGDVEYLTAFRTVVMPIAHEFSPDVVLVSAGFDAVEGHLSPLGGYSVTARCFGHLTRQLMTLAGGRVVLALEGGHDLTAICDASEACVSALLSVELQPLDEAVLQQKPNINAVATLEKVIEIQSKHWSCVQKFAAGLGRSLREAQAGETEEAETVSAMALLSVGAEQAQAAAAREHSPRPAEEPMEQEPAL

[19] = system: M14; test: NCI-60 screening, M14; assay type: cell-based; details: Homo sapiens, M14, read-out: GI50, M14
[20] = system: SR; test: NCI-60 screening, SR; assay type: cell-based; details: Homo sapiens, read-out: GI50, SR
[21] = target: HDAC4 (Homo sapiens, UniProt P56524); test: In vitro HDAC enzyme assay; assay type: biochemical
Chain of HDAC4 (P56524 whole entry): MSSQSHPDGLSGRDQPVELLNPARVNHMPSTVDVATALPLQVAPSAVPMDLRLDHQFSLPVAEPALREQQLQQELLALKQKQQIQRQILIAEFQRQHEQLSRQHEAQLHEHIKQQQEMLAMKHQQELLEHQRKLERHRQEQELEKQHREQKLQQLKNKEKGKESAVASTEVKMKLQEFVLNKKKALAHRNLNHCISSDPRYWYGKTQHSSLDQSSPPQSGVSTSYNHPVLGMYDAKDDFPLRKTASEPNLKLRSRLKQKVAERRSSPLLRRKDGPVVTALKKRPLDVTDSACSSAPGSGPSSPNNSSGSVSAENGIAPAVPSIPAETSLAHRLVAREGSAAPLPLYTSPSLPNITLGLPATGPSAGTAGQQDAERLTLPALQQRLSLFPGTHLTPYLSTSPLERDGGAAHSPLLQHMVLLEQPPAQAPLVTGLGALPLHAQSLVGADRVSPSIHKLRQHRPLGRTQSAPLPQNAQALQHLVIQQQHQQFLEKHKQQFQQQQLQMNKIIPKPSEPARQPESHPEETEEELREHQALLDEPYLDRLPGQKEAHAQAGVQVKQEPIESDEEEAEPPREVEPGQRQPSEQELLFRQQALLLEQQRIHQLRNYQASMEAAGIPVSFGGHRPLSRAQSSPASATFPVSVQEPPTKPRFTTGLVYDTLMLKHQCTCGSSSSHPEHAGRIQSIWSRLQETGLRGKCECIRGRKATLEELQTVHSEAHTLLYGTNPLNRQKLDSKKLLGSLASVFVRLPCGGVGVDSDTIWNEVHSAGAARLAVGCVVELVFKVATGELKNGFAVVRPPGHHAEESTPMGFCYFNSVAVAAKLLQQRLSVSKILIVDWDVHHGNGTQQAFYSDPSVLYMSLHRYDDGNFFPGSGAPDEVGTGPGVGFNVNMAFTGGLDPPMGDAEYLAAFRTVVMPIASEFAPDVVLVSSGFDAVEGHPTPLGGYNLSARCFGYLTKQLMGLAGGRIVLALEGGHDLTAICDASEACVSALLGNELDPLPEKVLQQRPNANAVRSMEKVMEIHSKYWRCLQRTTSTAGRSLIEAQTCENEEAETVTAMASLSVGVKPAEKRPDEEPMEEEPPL

[22] = system: MDA-MB-231; test: cells; assay type: cell-based; details: Homo sapiens, MDA-MB-231, read-out: Antiproliferative effect IC50, MDA-MB-231
[23] = target: HDAC2 (Homo sapiens, UniProt Q92769); test: In vitro HDAC enzyme assay; assay type: biochemical
Chain of HDAC2 (Q92769 whole entry): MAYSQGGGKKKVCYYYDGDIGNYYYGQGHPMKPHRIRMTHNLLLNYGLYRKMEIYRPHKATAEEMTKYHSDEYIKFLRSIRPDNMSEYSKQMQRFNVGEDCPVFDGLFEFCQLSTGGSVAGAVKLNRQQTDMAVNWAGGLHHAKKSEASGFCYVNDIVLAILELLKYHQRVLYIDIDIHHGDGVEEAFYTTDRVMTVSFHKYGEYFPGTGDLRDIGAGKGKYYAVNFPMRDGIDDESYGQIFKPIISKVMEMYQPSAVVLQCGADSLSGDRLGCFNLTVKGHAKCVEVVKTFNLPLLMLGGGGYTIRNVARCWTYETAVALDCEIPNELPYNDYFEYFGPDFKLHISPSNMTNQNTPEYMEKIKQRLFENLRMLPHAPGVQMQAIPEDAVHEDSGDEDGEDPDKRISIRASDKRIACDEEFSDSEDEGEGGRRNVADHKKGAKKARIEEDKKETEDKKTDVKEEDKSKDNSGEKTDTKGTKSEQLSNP

[24] = target: HDAC1 (Homo sapiens, UniProt Q13547); test: In vitro HDAC enzyme assay; assay type: biochemical
Chain of HDAC1 (Q13547 whole entry): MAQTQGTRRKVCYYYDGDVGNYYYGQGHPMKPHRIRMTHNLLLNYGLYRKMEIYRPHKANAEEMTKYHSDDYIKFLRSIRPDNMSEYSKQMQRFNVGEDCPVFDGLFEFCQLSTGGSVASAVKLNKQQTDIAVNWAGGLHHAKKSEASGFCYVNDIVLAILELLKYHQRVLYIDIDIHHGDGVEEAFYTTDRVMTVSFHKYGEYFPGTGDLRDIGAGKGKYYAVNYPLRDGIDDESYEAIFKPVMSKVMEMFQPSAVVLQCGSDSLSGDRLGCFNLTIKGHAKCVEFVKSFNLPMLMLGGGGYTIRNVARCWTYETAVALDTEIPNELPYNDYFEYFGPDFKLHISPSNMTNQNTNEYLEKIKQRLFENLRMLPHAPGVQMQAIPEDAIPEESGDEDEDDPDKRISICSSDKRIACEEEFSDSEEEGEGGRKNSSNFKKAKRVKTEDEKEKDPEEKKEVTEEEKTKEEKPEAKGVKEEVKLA

O=C(NO)c1ccc(CNc2nc3cccc(-c4ccc5c(c4)OCO5)n3n2)cc1 [Compound 19, 4-(((5-(Benzo[d][1, 3]dioxol-5-yl)-[1,2, 4]triazolo[1,5-a]pyridin-2-yl)amino)methyl)-N-hydroxybenzamide]
IC50 [1]: 0.165 ± 0.013 µM
GI50 [2]: 0.78 µM
half-life at 0.5 μM [3]: 14.5 h
IC50 [4]: 0.0043 ± 0.0001 µM
Induction of RPMI-8226 cells apoptosis [5]: 85.3%
GI50 [6]: 1 µM
IC50 [7]: > 10 µM
JAK3 IC50 ([7]; duplicate, SD <15%): very poor inhibitory activities
GI50 [8]: 0.42 µM
GI50 [9]: 0.35 µM
GI50 [10]: 0.32 µM
GI50 [11]: 1 µM
GI50 [12]: 0.55 µM
GI50 [13]: 0.14 µM
IC50 [14]: 1.4 ± 0.102 µM
GI50 [15]: 0.44 µM
IC50 [16]: 0.64 ± 0.0283 µM
IC50 [17]: 0.278 ± 0.02 µM
IC50 [18]: > 50 µM
HDAC5 IC50 ([18]; duplicate, SD <15%): no activity
GI50 [19]: 0.55 µM
GI50 [20]: 0.1 µM
IC50 [21]: > 50 µM
HDAC4 IC50 ([21]; duplicate, SD <15%): no activity
IC50 [22]: 0.75 ± 0.03 µM
IC50 [23]: 0.0365 ± 0.00095 µM
Fold weaker on HDAC2 than HDAC6 ([23]; IC50 HDAC2 vs HDAC6): ~8.5 fold
IC50 [24]: 0.0254 ± 0.0012 µM
Fold weaker on HDAC1 than HDAC6 ([24]; IC50 HDAC1 vs HDAC6): ~6 fold
